How the values were obtained:
[1] = system: Plasmodium falciparum; assay: Antiplasmodial activity against chloroquine-sensitive Plasmodium falciparum NF54 infected in erythrocytes assessed as reduction in parasite growth incubated for 48 hrs by lactate dehydrogenase assay; assay type: functional, organism-based; settings: NF54, Erythrocyte
How it was run: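 P. falciparum NF54 cultured in supplemented RPMI-1640 at 37 °C under 5% CO₂/3% O₂/92% N₂. Rings synchronised with 5% D-sorbitol and set to 2% parasitaemia, 2% haematocrit. Serial dilutions added after a 24 h incubation, then a further 48 h incubation. Quinine as positive control. pLDH read-out with tetrazolium-phenazine ethosulphate, 40 min at 37 °C, A620. IC50 from log sigmoid dose-response curves, triplicate.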

[2] = Binding affinity to recombinant Plasmodium falciparum HSP70-1 expressed in Escherichia coli assessed as dissociation rate constant by SPR analysis
How it was run: (§1)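 MP-SPR at 25 °C in PBS-Tween 20 with 20 mM EDTA, pH 7.4. Analyte at 0, 1.25, 2.5, 5 and 10 nM, injected three times. Association 3 min, dissociation 10 min. Double-referenced, global 1:1 Langmuir fit.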

[3] = Binding affinity to recombinant Plasmodium falciparum HSP70-z expressed in Escherichia coli assessed as steady state affinity by SPR analysis; how it was run: as §1
[4] = Binding affinity to recombinant Plasmodium falciparum HSP70-1 expressed in Escherichia coli assessed as steady state affinity by SPR analysis; how it was run: as §1
[5] = Binding affinity to recombinant Plasmodium falciparum HSP70-z expressed in Escherichia coli assessed as dissociation rate constant by SPR analysis; how it was run: as §1
[6] = Selectivity index, ratio of IC50 for human HEK293 cells to IC50 for Plasmodium falciparum NF54; assay type: toxicity; settings: read-out: Ratio IC50
[7] = system: HEK293; assay: Cytotoxicity against human HEK293 cells incubated for 48 hrs by MTT assay; assay type: cell-based; settings: HEK293, 48 h
How it was run: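 HEK-293 monolayers grown in DMEM with 10% FBS and penicillin/streptomycin at 37 °C, 5% CO₂. Cells at 10 000/well exposed 48 h to serial dilutions with final DMSO under 1%. Camptothecin as positive control. MTT (5 mg/ml in PBS pH 7.3) added for 2 h, formazan dissolved in DMSO, read at A540 with 690 nm reference. IC50 from % viability, triplicate.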

## COc1ccc(-c2cc(-c3ccc(C)cc3)nc(N3CCN(c4ccnc5cc(Cl)ccc45)CC3)n2)cc1
[1]
  IC50: 2630 nM

## Cc1ccc(-c2cc(-c3ccc(Cl)cc3)nc(NCCCCNc3ccnc4cc(Cl)ccc34)n2)cc1
[1]
  IC50: 9490 nM

## COc1ccc(-c2cc(-c3ccc(OC)c(OC)c3)nc(NCCCCNc3ccnc4cc(Cl)ccc34)n2)cc1
[1]
  IC50: 2610 nM

## COc1ccc(-c2cc(-c3ccc(OC)cc3)nc(N3CCN(c4ccnc5cc(Cl)ccc45)CC3)n2)cc1
[2]
  Dissociation rate constant (koff): 1.32 10^-2/s
[3]
  Kd: 13700 nM
[4]
  Kd: 2.19 nM
[5]
  Dissociation rate constant (koff): 8.24 10^-2/s
[1]
  IC50: 7690 nM

## COc1ccc(/C=C/C(=O)c2ccc(O)cc2)c(O)c1
[1]
  IC50: 590 nM

## COc1ccc(C(=O)/C=C/c2ccc(OC)c(OC)c2)c(O)c1
[1]
  IC50: 3180 nM

## C=C[C@H]1CN2CC[C@H]1C[C@H]2[C@H](O)c1ccnc2ccc(OC)cc12 [QUININE]
[6]
  selectivity ratio: 1240
[1]
  IC50: 108 nM
[7]
  IC50: 134000 nM

## COc1ccc(-c2cc(-c3ccc(OC)cc3)nc(NCCCCNc3ccnc4cc(Cl)ccc34)n2)cc1
[1]
  IC50: 83000 nM

## Oc1ccc(-c2cc(-c3ccc(O)c(O)c3)nc(NCCCCNc3ccnc4cc(Cl)ccc34)n2)cc1
[2]
  Dissociation rate constant (koff): 7.84 10^-2/s
[3]
  Kd: 4750 nM
[4]
  Kd: 281 nM
[5]
  Dissociation rate constant (koff): 9.06 10^-2/s
[1]
  IC50: 1620 nM

## Clc1ccc2c(N3CCN(c4nc(-c5ccccc5)cc(-c5ccccc5)n4)CC3)ccnc2c1
[1]
  IC50: 7500 nM

## CC[C@@]1(O)C(=O)OCc2c1cc1n(c2=O)Cc2cc3ccccc3nc2-1 [CAMPTOTHECIN]
[6]
  selectivity ratio: 0.01

## Oc1ccc(-c2cc(-c3ccc(O)cc3)nc(NCCCCNc3ccnc4cc(Cl)ccc34)n2)cc1
[2]
  Dissociation rate constant (koff): 8.81 10^-2/s
[3]
  Kd: 4.43 nM
[6]
  selectivity ratio: 9.79
[4]
  Kd: 11.4 nM
[5]
  Dissociation rate constant (koff): 1.2 10^-1/s
[1]
  IC50: 320 nM
[7]
  IC50: 3160 nM

## COc1ccc(-c2cc(-c3ccc(OC)c(OC)c3)nc(N3CCN(c4ccnc5cc(Cl)ccc45)CC3)n2)cc1
[1]
  IC50: 17800 nM

## CCN(CC)CCCC(C)Nc1ccnc2cc(Cl)ccc12 (centres undefined) [CHLOROQUINE]
[7]
  IC50: 101000 nM

## Cc1ccc(-c2cc(-c3ccc(Cl)cc3)nc(N3CCN(c4ccnc5cc(Cl)ccc45)CC3)n2)cc1
[1]
  IC50: 13100 nM

## COc1ccc(-c2cc(-c3ccc(C)cc3)nc(NCCNc3ccnc4cc(Cl)ccc34)n2)cc1
[1]
  IC50: 4300 nM

## COc1ccc(-c2cc(-c3ccc(OC)c(OC)c3)nc(N3CCN(c4ccnc5cc(Cl)ccc45)CC3)n2)cc1OC
[2]
  Dissociation rate constant (koff): 7 10^-2/s
[3]
  Kd: 2050 nM
[4]
  Kd: 26.1 nM
[5]
  Dissociation rate constant (koff): 7.48 10^-2/s
[1]
  IC50: 6170 nM

## COc1ccc(-c2cc(-c3ccc(C)cc3)nc(NCCCNc3ccnc4cc(Cl)ccc34)n2)cc1
[1]
  IC50: 2710 nM

## Oc1ccc(-c2cc(-c3ccc(O)c(O)c3)nc(N3CCN(c4ccnc5cc(Cl)ccc45)CC3)n2)cc1
[1]
  IC50: 2660 nM

From ChEMBL document CHEMBL4814004, “Design and synthesis of quinoline-pyrimidine inspired hybrids as potential plasmodial inhibitors” (Eur J Med Chem, 2021)
